In test [1] the test system is Mus musculus. The experiment in a line: Uterotrophic effect in BDF1 mouse at a dose of 1.4 mg/kg (4.6*10e-6M/kg). The class given is functional, organism-based. Also noted: dose 1.4 mg/kg. The conditions noted are these: Uterus. The essentials: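 BDF1 mice bearing MXT mammary carcinoma. Dosing sc in water three times a week for 6 weeks. Uterine index = [uterus dry weight (mg)/body weight (g)] × 100 (± SD), read at the end of therapy; U test.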

In test [2] the test system is MDA-MB-231. The experiment in a line: Incorporation of [3H]- thymidine into hormone independent MDA-MB-231 breast cancer cells. The conditions noted are these: Homo sapiens. It counts as functional, cell-based.
Test [3] in a line: Cell growth inhibition of MXT-ER+ breast cancer cells ata dose of 2 mg/kg. It counts as functional, organism-based. Set-up: dose 2 mg/kg. The conditions noted are these: Mus musculus; Cancer cell lines. The essentials: (§1)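 Hormone-dependent MXT mammary carcinoma (ER+) model. Equimolar doses (2 × 10⁻⁵ M/kg) were given sc three times weekly (Mon, Wed, Fri) as a solution or suspension in polyethylene glycol 400/H₂O (1:1); some agents were given in olive oil. Median tumor weight was taken at the end of 6 weeks of therapy and given as T/C %. Significance was tested by the Wilcoxon-Mann-Whitney U test.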

Test [4] can be described thus: Cell growth inhibition of MXT-ER- breast cancer cells ata dose of 2 mg/kg. The conditions noted are these: Mus musculus; Cancer cell lines. Also noted: dose 2 mg/kg. It counts as functional, organism-based. Put shortly:
(§2)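 Hormone-independent MXT mammary carcinoma (ER−) in mice. Equimolar doses (2 × 10⁻⁵ M/kg) were given sc three times a week (Mon, Wed, Fri) in polyethylene glycol 400/H₂O (1:1), or in olive oil for some agents. Median tumor area was measured at the end of a 2-week therapy and expressed as T/C %.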

The species entered for test [5] is Mus musculus. The experiment in a line: (§3) Uterotrophic effect in BDF1 mouse measured as([weight of uterus (mg)/body weight (g)] *100). It counts as functional, organism-based.
Test [6] can be described thus: Cell growth inhibition of MXT-ER+ breast cancer cells at a dose of 4.2 mg/kg (1.4*10^-5 M/kg). Set-up: dose 4.2 mg/kg. The conditions noted are these: Mus musculus, Cancer cell lines. The class given is functional, organism-based. The essentials: (§4)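 Hormone-dependent MXT mammary carcinoma in BDF₁ mice. Dosing was sc in water as vehicle: 1.4 mg/kg three times a week, and 4.2 mg/kg once per week. Median tumor weight was taken after 6 weeks of therapy and expressed as T/C %. Significance was tested by the Wilcoxon-Mann-Whitney U test.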

Test [7] is filed under the species Mus musculus. The test is described as §3. The class given is functional. The essentials:
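Female BDF1 mice carrying MXT ER+ mammary carcinoma were dosed in olive oil, sc, three times a week, for 6 weeks. At the end of therapy, uterotropic effect = [uterus dry weight (mg)/body weight (g)] × 100, given as mean ± SD and as T/C % versus control. Significance was by the U test.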

In test [8] the test system is MCF7S. The experiment in a line: Cell growth inhibition in hormone dependent MCF 7 breast cancer cells. The class given is functional, cell-based. The conditions noted are these: Homo sapiens.
For test [9], the system named is Mus musculus. The experiment in a line: Median tumor weight MXT ER+ determined at the end of 6 week therapy at a dose of 1.4 mg/kg (4.6*10e-6M/kg). It counts as functional, organism-based. Set-up: dose 1.4 mg/kg. Put shortly:
as §4

Test [10] relates to MDA-MB-231. The experiment in a line: Cell growth inhibition in hormone independent MDA-MB-231 breast cancer cells. The class given is functional, cell-based. The conditions noted are these: Homo sapiens.
Test [11] has as its system Mus musculus. The experiment in a line: Median tumor weight of MXT ER+ determined at the end of 6 week therapy at a dose of 4.2 mg/kg (1.4*10^-5 M/kg). Set-up: dose 4.2 mg/kg. The class given is functional, organism-based. Put shortly: (§5)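 BDF1 mice bearing MXT mammary carcinoma. Dosing sc in water once per week over a 6-week therapy. Median tumor weight and uterine index ([uterus dry weight (mg)/body weight (g)] × 100) were read at the end of therapy; U test (Wilcoxon, Mann, Whitney).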

Test [12] relates to Mus musculus. The experiment in a line: Median tumor weight of MXT ER+ determined at the end of 6 week therapy ata dose of 2 mg/kg. Set-up: dose 2 mg/kg. The class given is functional, organism-based. The essentials: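 BDF1 mice with hormone-dependent MXT mammary carcinoma (ER+). Equimolar dosing at 2 × 10⁻⁵ M/kg, given sc in olive oil three times a week (Mon/Wed/Fri) for 6 weeks. Median tumor weight was taken at the end of therapy and compared with controls by the Wilcoxon–Mann–Whitney U test.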

For test [13], the system named is Mus musculus. The experiment in a line: Uterotrophic effect in BDF1 mouse ata dose of 2 mg/kg. The conditions noted are these: Uterus. Also noted: dose 2 mg/kg. It counts as functional, organism-based. Put shortly:
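Uterus of BDF1 mice in the MXT ER+ study. Equimolar dosing at 2 × 10⁻⁵ M/kg, sc in olive oil three times a week (Mon/Wed/Fri). Uterine response = [uterus dry weight (mg)/body weight (g)] × 100, determined at the end of the 6-week therapy; U test.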

For test [14], the system named is MCF7S. The experiment in a line: Incorporation of [3H]- thymidine in hormone dependent MCF-7 breast cancer cells. The conditions noted are these: Homo sapiens. The class given is functional, cell-based.
Test [15] concerns Mus musculus. The experiment in a line: Uterotrophic effect in BDF1 mouse at a dose of 4.2 mg/kg (1.4*10^-5 M/kg). It counts as functional, organism-based. Set-up: dose 4.2 mg/kg. The conditions noted are these: Uterus. Put shortly:
as §5

A short description of test [16]: Cell growth inhibition of MXT-ER+ breast cancer cells at a dose of 1.4 mg/kg (4.6*10e-6M/kg). It counts as functional, organism-based. Also noted: dose 1.4 mg/kg. The conditions noted are these: Mus musculus, Cancer cell lines. Put shortly:
as §4

In test [17] the test system is MDA-MB-231. The experiment in a line: Incorporation of [3H]- thymidine in hormone independent MDA-MB-231 breast cancer cells. It counts as functional, cell-based. The conditions noted are these: Homo sapiens.
The nature of test [18]: Cell growth inhibition of MXT-ER+ breast cancer cells at a dose of 13.4 mg/kg. The conditions noted are these: Mus musculus, Cancer cell lines. Set-up: dose 13.4 mg/kg. The class given is functional, organism-based. The essentials: as §1
Test [19] has as its system Mus musculus. The experiment in a line: Uterotrophic effect in BDF1 mouse at a dose of 13.4 mg/kg. Set-up: dose 13.4 mg/kg. The conditions noted are these: Uterus. The class given is functional, organism-based. The essentials: (§6)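 Uterus of BDF1 mice in the MXT ER+ study. Equimolar dosing at 2 × 10⁻⁵ M/kg, sc in PEG 400/H₂O 1:1 three times a week (Mon/Wed/Fri). Uterine response = [uterus dry weight (mg)/body weight (g)] × 100, determined after 6 weeks of therapy; U test.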

For test [20], the system named is Mus musculus. The experiment in a line: Median tumor weight of MXT ER+ determined at the end of 6 week therapy at a dose of 13.4 mg/kg. It counts as functional, organism-based. Set-up: dose 13.4 mg/kg. Put shortly: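 BDF1 mice with hormone-dependent MXT mammary carcinoma (ER+). Equimolar dosing at 2 × 10⁻⁵ M/kg, given sc three times a week (Mon/Wed/Fri) for 6 weeks as a solution or suspension in PEG 400/H₂O 1:1. Median tumor weight was taken at the end of therapy; U test (Wilcoxon, Mann, Whitney).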

Test [21] can be described thus: Cell growth inhibition of MXT-ER- breast cancer cells at a dose of 13.4 mg/kg. The class given is functional, organism-based. Also noted: dose 13.4 mg/kg. The conditions noted are these: Mus musculus, Cancer cell lines. Put shortly:
as §2

Test [22] in a line: Cell growth inhibition MXT-ER- breast cancer cells at a dose of 10.9 mg/kg. It counts as functional, organism-based. Also noted: dose 10.9 mg/kg. The conditions noted are these: Mus musculus, Cancer cell lines. Put shortly: as §2
Test [23] in a line: Cell growth inhibition MXT-ER+ breast cancer cells at a dose of 10.9 mg/kg. Set-up: dose 10.9 mg/kg. The class given is functional, organism-based. The conditions noted are these: Mus musculus, Cancer cell lines. Put shortly:
as §1

Test [24] has as its system Mus musculus. The experiment in a line: Uterotrophic effect in BDF1 mouse at a dose of 10.9 mg/kg. It counts as functional, organism-based. Set-up: dose 10.9 mg/kg. The conditions noted are these: Uterus. The essentials: as §6
The subject of test [25] is Mus musculus. The experiment in a line: Median tumor weight of MXT (mammary carcinoma) ER+ determined at the end of 6 week therapy at a dose of 10.9 mg/kg. Set-up: dose 10.9 mg/kg. It counts as functional, organism-based. Put shortly:
as §1

Several values for one entry are separate records, joined by “and”; a condition that tells them apart may be missing. Identical values can stand only once.

As usually defined, the T/C is the result in the treated group divided by that in the control group, in per cent. For the substance CISPLATIN, the T/C in the test with Mus musculus [1] is 114%; in test [3], 3%; in [4], 15%; in test [6], 44%; in the test with MCF7S [8] it was 11%; in the test with MDA-MB-231 [10] it was 26%. The T/C in the test with Mus musculus [13] is 114%; in the test with MCF7S [14] it was 1%; in the test with Mus musculus [15], 118%; in test [16] it was 3%; in the test on MDA-MB-231 [17], 17%. For the same substance, the ED50 in the test with MDA-MB-231 [2] was found to be 320 nM; in the test on MCF7S [8], 440 nM; in the test on MDA-MB-231 [10], 240 nM; with MCF7S [14], 110 nM. The Utreotropic effect in the test listed under Mus musculus [5] was 96 and 100. Moreover, the Effect in the test filed under Mus musculus [7] turned out to be 95. For the same substance, the Med tumor weight in the test with Mus musculus [9] worked out at 15 mg; in the test on Mus musculus [11], 222 mg; in the test with Mus musculus [12], 15 mg.
Take meso-7-PtCl2(2-Br): the ED50 came to 1200 nM in the test with MDA-MB-231 [2], 3100 nM in the test with MCF7S [8], 4300 nM in the test with MDA-MB-231 [10] and 1400 nM in the test with MCF7S [14]. Further, the T/C in [18] is 12%; in the test with MCF7S [8] it was 30%; in the test with MDA-MB-231 [10] it was 43%; with Mus musculus [19], 99%; with MCF7S [14], 15%; in test [21], 65%. The substance also showed a T/C in the test with MDA-MB-231 [17] of 13%. In addition, the Effect in the test filed under Mus musculus [7] is 89.3. The same substance showed a Med tumor weight in the test with Mus musculus [20] of 57 mg.
Consider meso-4-PtCl2(2-F), for which the ED50 in the test with MDA-MB-231 [2] was 900 nM; in the test on MCF7S [8], 4800 nM; with MDA-MB-231 [10], 1500 nM; with MCF7S [14], 1500 nM. Moreover, the T/C came to 60% in test [22]; 30% in test [23]; 100% in the test with Mus musculus [24]; 49% in the test with MCF7S [8]; 21% with MDA-MB-231 [10]; 16% in the test on MCF7S [14]. This substance had a T/C with MDA-MB-231 [17] of 12%. In the test listed under Mus musculus [7], this substance had an Effect of 89.9. Also, the Med tumor weight with Mus musculus [25] amounted to 143 mg.
